Reference: ChEMBL document CHEMBL1629494, “New amino acid esters of salicylanilides active against MDR-TB and other microbes” (Eur J Med Chem, 2010)
pIC50: −log10 of the molar value. ≈ marks a conversion by molar mass, not a printed value.

Experiments:
Aspergillus fumigatus [1] = assay: Antifungal activity against Aspergillus fumigatus 231 after 48 hrs by broth microdilution method; format: functional; details: Aspergillus fumigatus, 231, 48 h
Trichosporon beigelii [2] = assay: Antifungal activity against Trichosporon beigelii 1188 after 48 hrs by broth microdilution method; format: functional; details: Trichosporon beigelii, 1188, 48 h
Lichtheimia corymbifera [3] = assay: Antifungal activity against Absidia corymbifera 272 after 24 hrs by broth microdilution method; format: functional; details: Lichtheimia corymbifera, 272, 24 h
Mycobacterium kansasii [4] = assay: Antimycobacterial activity against Mycobacterium kansasii 235/80 after 21 days by micromethod; format: functional; details: 235/80, 504 h
How it was run: (§1)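 Micromethod in Sula semisynthetic medium, with compounds added as DMSO solutions at 1000, 500, 250, 125, 62, 32, 16, 8, 4, 2, 1, 0.5, 0.25. Inoculum dilutions: H37Rv 10^-3; M. avium 330/88 10^-5; M. kansasii 235/80 10^-4; M. kansasii 6509/96 10^-5. Incubated at 37 °C, read at 14 and 21 days, and at 7 days for M. kansasii. MIC was the lowest concentration inhibiting growth.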

Candida albicans [5] = assay: Antifungal activity against Candida albicans ATCC 44859 after 48 hrs by broth microdilution method; format: functional; details: ATCC 44859, 48 h
Mycobacterium kansasii [6] = assay: Antimycobacterial activity against Mycobacterium kansasii 235/80 after 7 days by micromethod; format: functional; details: 235/80, 168 h; how it was run: as §1
Mycobacterium kansasii [7] = assay: Antimycobacterial activity against Mycobacterium kansasii 6509/96 after 14 days by micromethod; format: functional; details: 6509/96, 336 h; how it was run: as §1
Pichia kudriavzevii [8] = assay: Antifungal activity against Candida krusei E28 after 48 hrs by broth microdilution method; format: functional; details: E28, 48 h
Lichtheimia corymbifera [9] = assay: Antifungal activity against Absidia corymbifera 272 after 48 hrs by broth microdilution method; format: functional; details: Lichtheimia corymbifera, 272, 48 h
Nakaseomyces glabratus [10] = assay: Antifungal activity against Candida glabrata 20/I after 48 hrs by broth microdilution method; format: functional
Mycobacterium avium [11] = assay: Antimycobacterial activity against multidrug-resistant Mycobacterium avium 330/88 after 21 days by micromethod; format: functional; details: 330/88, 504 h; how it was run: as §1
Mycobacterium kansasii [12] = assay: Antimycobacterial activity against Mycobacterium kansasii; format: functional
Pichia kudriavzevii [13] = assay: Antifungal activity against Candida krusei E28 after 24 hrs by broth microdilution method; format: functional; details: E28, 24 h
Mycobacterium kansasii [14] = assay: Antimycobacterial activity against Mycobacterium kansasii 6509/96 after 21 days by micromethod; format: functional; details: 6509/96, 504 h; how it was run: as §1
Mycobacterium kansasii [15] = assay: Antimycobacterial activity against Mycobacterium kansasii 235/80 after 14 days by micromethod; format: functional; details: 235/80, 336 h; how it was run: as §1
Mycobacterium avium [16] = assay: Antimycobacterial activity against Mycobacterium avium; format: functional
Aspergillus fumigatus [17] = assay: Antifungal activity against Aspergillus fumigatus 231 after 24 hrs by broth microdilution method; format: functional; details: Aspergillus fumigatus, 231, 24 h
Candida tropicalis [18] = assay: Antifungal activity against Candida tropicalis 156 after 24 hrs by broth microdilution method; format: functional; details: Candida tropicalis, 156, 24 h
Candida albicans [19] = assay: Antifungal activity against Candida albicans ATCC 44859 after 24 hrs by broth microdilution method; format: functional; details: ATCC 44859, 24 h
Candida tropicalis [20] = assay: Antifungal activity against Candida tropicalis 156 after 48 hrs by broth microdilution method; format: functional; details: Candida tropicalis, 156, 48 h
Mycobacterium kansasii [21] = assay: Antimycobacterial activity against Mycobacterium kansasii 6509/96 after 7 days by micromethod; format: functional; details: 6509/96, 168 h; how it was run: as §1
Mycobacterium avium [22] = assay: Antimycobacterial activity against multidrug-resistant Mycobacterium avium 330/88 after 14 days by micromethod; format: functional; details: 330/88, 336 h; how it was run: as §1
Trichosporon beigelii [23] = assay: Antifungal activity against Trichosporon beigelii 1188 after 24 hrs by broth microdilution method; format: functional; details: Trichosporon beigelii, 1188, 24 h
[24] = tested on: Mycobacterium tuberculosis; assay: Antimycobacterial activity against Mycobacterium tuberculosis H37Rv 331/88 after 21 days by micromethod; format: functional; details: H37Rv 331/88, 504 h; how it was run: as §1
[25] = tested on: Trichophyton mentagrophytes; assay: Antifungal activity against Trichophyton mentagrophytes after 48 hrs by broth microdilution method; format: functional
[26] = tested on: Mycobacterium tuberculosis; assay: Antimycobacterial activity against Mycobacterium tuberculosis H37Rv 331/88 after 14 days by micromethod; format: functional; details: H37Rv 331/88, 336 h; how it was run: as §1
[27] = Lipophilicity, log P of the compound; format: physicochemical; details: octanol/water
[28] = tested on: Mycobacterium tuberculosis; assay: Antimycobacterial activity against drug-sensitive Mycobacterium tuberculosis; format: functional
[29] = tested on: Trichophyton mentagrophytes; assay: Antifungal activity against Trichophyton mentagrophytes after 24 hrs by broth microdilution method; format: functional
Nakaseomyces glabratus [30] = assay: Antifungal activity against Candida glabrata 20/I after 24 hrs by broth microdilution method; format: functional
[31] = Selectivity index, ratio of IC50 for human PBMC to MIC for Mycobacterium tuberculosis H37Rv 331/88 after 14 days; format: functional
How it was run: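 SI = PBMC IC50 (MTT cytotoxicity) divided by the MIC against the named M. tuberculosis strain. MIC taken after 14 days of incubation at 37 °C by the micromethod.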

PBMC = assay: Cytotoxicity against human PBMC after 24 hrs by MTT assay; format: cell-based
How it was run: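 Human peripheral blood mononuclear cells in RPMI-1640 with 10% fetal calf serum, 2 mM L-glutamine and gentamicin, 37 °C, 5% CO2. Seeded at 1.5–2.0 × 10⁵ cells/well. After 24 h, treated overnight in serum-free medium. Viability by MTT (2 mg/mL, 4 h); formazan dissolved in DMSO; OD540 minus OD620. Cytotoxicity % = [1 − OD treated/OD control] × 100; IC50 from dose-response curves. Four parallels, two independent experiments.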

Compound | MIC (Mycobacterium kansasii [4]) [µM] | MIC (Mycobacterium kansasii [6]) [µM] | MIC (Mycobacterium kansasii [7]) [µM] | MIC (Mycobacterium avium [11]) [µM] | MIC (Mycobacterium kansasii [12]) [µM] | MIC (Mycobacterium kansasii [14]) [µM] | MIC (Mycobacterium kansasii [15]) [µM] | MIC (Mycobacterium avium [16]) [µM] | MIC (Mycobacterium kansasii [21]) [µM] | MIC (Mycobacterium avium [22]) [µM] | MIC [24] [µM] | MIC [26] [µM] | logP [27] | MIC [28] [µM] | other results
CC(=O)N[C@@H](Cc1ccccc1)C(=O)Oc1ccc(Cl)cc1C(=O)Nc1ccc(Br)cc1 | 4 (≈ 2.06 µg/mL) | 4 (≈ 2.06 µg/mL) | 4 (≈ 2.06 µg/mL) | 8 (≈ 4.13 µg/mL) | 1 (≈ 0.516 µg/mL) | 8 (≈ 4.13 µg/mL) | 4 (≈ 2.06 µg/mL) | 1 (≈ 0.516 µg/mL) | 4 (≈ 2.06 µg/mL) | 4 (≈ 2.06 µg/mL) | 2 (≈ 1.03 µg/mL) | 2 (≈ 1.03 µg/mL) | 4.83 | 1 (≈ 0.516 µg/mL) | MIC (Aspergillus fumigatus [1]): > 125 µM; MIC (Trichosporon beigelii [2]): > 125 µM; MIC (Lichtheimia corymbifera [3]): 125 µM (≈ 64.5 µg/mL); MIC (Candida albicans [5]): > 125 µM; MIC (Pichia kudriavzevii [8]): > 125 µM; MIC (Lichtheimia corymbifera [9]): > 125 µM; MIC (Nakaseomyces glabratus [10]): > 125 µM; MIC (Pichia kudriavzevii [13]): 125 µM (≈ 64.5 µg/mL); MIC (Aspergillus fumigatus [17]): 125 µM (≈ 64.5 µg/mL); MIC (Candida tropicalis [18]): > 125 µM; MIC (Candida albicans [19]): 125 µM (≈ 64.5 µg/mL); MIC (Candida tropicalis [20]): > 125 µM; MIC (Trichosporon beigelii [23]): 125 µM (≈ 64.5 µg/mL); MIC [25]: > 125 µM; MIC [29]: > 125 µM; MIC (Nakaseomyces glabratus [30]): > 125 µM
CC(=O)N[C@@H](Cc1ccccc1)C(=O)Oc1ccc(Cl)cc1C(=O)Nc1ccc(Cl)c(Cl)c1 | 4 (≈ 2.02 µg/mL) | 1 (≈ 0.506 µg/mL) | 2 (≈ 1.01 µg/mL) | 8 (≈ 4.05 µg/mL) | 1 (≈ 0.506 µg/mL) | 4 (≈ 2.02 µg/mL) | 2 (≈ 1.01 µg/mL) | 1 (≈ 0.506 µg/mL) | 1 (≈ 0.506 µg/mL) | 8 (≈ 4.05 µg/mL) | 1 (≈ 0.506 µg/mL) | 0.5 (≈ 0.253 µg/mL) | 5.12 | 1 (≈ 0.506 µg/mL) | Selectivity Index [31]: 88; pIC50 (PBMC): 4.36
